Measured values as given in ChEMBL document CHEMBL4715745, “Synthesis and biological evaluation of novel FK228 analogues as potential isoform selective HDAC inhibitors” (Eur J Med Chem, 2016).

Tested on: DMS-273
Test: Growth inhibition of human DMS-273 cells measured after 48 hrs by sulforhodamine B assay
Assay type: functional
Details: not given
Outline: (§1)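 Panel of 39 human cancer cell lines tested at the Japanese Foundation for Cancer Research. Five concentrations per compound, spanning 10⁻¹¹–10⁻⁷ M, 10⁻¹⁰–10⁻⁶ M or 10⁻⁸–10⁻⁴ M, were used to build dose-response curves. GI₅₀ is the concentration giving 50% growth inhibition relative to control.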

Compound | GI50
CC(C)[C@H]1NC(=O)C[C@H]2/C=C/CCSSC[C@@H](NC1=O)C(=O)NCC(=O)NCC(=O)O2 | 47 µM

Tested on: DMS-114
Test: Growth inhibition of human DMS-114 cells measured after 48 hrs by sulforhodamine B assay
Assay type: functional
Details: not given
Outline: as §1

Compound | GI50
CC(C)[C@H]1NC(=O)C[C@H]2/C=C/CCSSC[C@@H](NC1=O)C(=O)NCC(=O)NCC(=O)O2 | 5.2 µM

Tested on: MCF7
Test: Growth inhibition of human MCF7 cells measured after 48 hrs by sulforhodamine B assay
Assay type: functional
Details: not given
Outline: as §1

GI50 | Compound
33 µM | CC(C)[C@H]1NC(=O)C[C@H]2/C=C/CCSSC[C@@H](NC1=O)C(=O)NCC(=O)NCC(=O)O2

Tested on: U-251
Test: Growth inhibition of human U-251 cells measured after 48 hrs by sulforhodamine B assay
Assay type: functional
Details: not given
Outline: as §1

GI50 | Compound
17 µM | CC(C)[C@H]1NC(=O)C[C@H]2/C=C/CCSSC[C@@H](NC1=O)C(=O)NCC(=O)NCC(=O)O2

Tested on: MKN-7
Test: Growth inhibition of human MKN-7 cells measured after 48 hrs by sulforhodamine B assay
Assay type: functional
Details: not given
Outline: as §1

GI50 | Compound
47 µM | CC(C)[C@H]1NC(=O)C[C@H]2/C=C/CCSSC[C@@H](NC1=O)C(=O)NCC(=O)NCC(=O)O2

Tested on: SK-OV-3
Test: Growth inhibition of human SK-OV-3 cells measured after 48 hrs by sulforhodamine B assay
Assay type: functional
Details: not given
Outline: as §1

GI50 | Compound
12 µM | CC(C)[C@H]1NC(=O)C[C@H]2/C=C/CCSSC[C@@H](NC1=O)C(=O)NCC(=O)NCC(=O)O2

Tested on: MKN-1
Test: Growth inhibition of human MKN-1 cells measured after 48 hrs by sulforhodamine B assay
Assay type: functional
Details: not given
Outline: as §1

GI50 | Compound
12 µM | CC(C)[C@H]1NC(=O)C[C@H]2/C=C/CCSSC[C@@H](NC1=O)C(=O)NCC(=O)NCC(=O)O2

Tested on: NCI-H23
Test: Growth inhibition of human NCI-H23 cells measured after 48 hrs by sulforhodamine B assay
Assay type: functional
Details: not given
Outline: as §1

GI50 | Compound
36 µM | CC(C)[C@H]1NC(=O)C[C@H]2/C=C/CCSSC[C@@H](NC1=O)C(=O)NCC(=O)NCC(=O)O2

Tested on: SF-268
Test: Growth inhibition of human SF-268 cells measured after 48 hrs by sulforhodamine B assay
Assay type: functional
Details: not given
Outline: as §1

Compound | GI50
CC(C)[C@H]1NC(=O)C[C@H]2/C=C/CCSSC[C@@H](NC1=O)C(=O)NCC(=O)NCC(=O)O2 | 12 µM

Biological target: Histone deacetylase 1 (Homo sapiens, UniProt Q13547)
Sequence (Q13547 whole entry): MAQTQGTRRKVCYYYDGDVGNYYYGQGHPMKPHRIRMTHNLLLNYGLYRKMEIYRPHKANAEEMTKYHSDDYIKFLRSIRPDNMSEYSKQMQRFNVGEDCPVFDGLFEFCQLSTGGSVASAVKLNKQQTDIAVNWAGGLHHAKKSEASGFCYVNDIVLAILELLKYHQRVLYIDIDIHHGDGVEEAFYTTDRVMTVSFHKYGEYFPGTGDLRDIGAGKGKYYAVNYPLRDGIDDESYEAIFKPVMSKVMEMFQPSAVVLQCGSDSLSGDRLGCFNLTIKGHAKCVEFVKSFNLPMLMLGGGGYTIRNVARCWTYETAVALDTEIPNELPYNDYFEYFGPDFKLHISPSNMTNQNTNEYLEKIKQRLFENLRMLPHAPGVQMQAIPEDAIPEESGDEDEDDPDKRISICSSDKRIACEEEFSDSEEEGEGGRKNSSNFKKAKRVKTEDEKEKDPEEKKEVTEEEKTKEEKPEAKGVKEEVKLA
Test: Inhibition of human HDAC1 expressed in 293T cells using Ac-KGLGK(Ac)-MCA as substrate incubated for 30 mins in presence of 0.1 mM DTT by fluorescence plate reader assay
Set-up: species or system HEK293T
Details: not given

IC50 | Compound
0.0924 µM | CC(C)[C@H]1NC(=O)C[C@H]2/C=C/CCSSC[C@@H](NC1=O)C(=O)NCC(=O)NCC(=O)O2

Tested on: HCT-15
Test: Growth inhibition of human HCT-15 cells measured after 48 hrs by sulforhodamine B assay
Assay type: functional
Details: not given
Outline: as §1

GI50 | Compound
100 µM | CC(C)[C@H]1NC(=O)C[C@H]2/C=C/CCSSC[C@@H](NC1=O)C(=O)NCC(=O)NCC(=O)O2

Tested on: St-4
Test: Growth inhibition of human St-4 cells measured after 48 hrs by sulforhodamine B assay
Assay type: functional
Details: not given
Outline: as §1

Compound | GI50
CC(C)[C@H]1NC(=O)C[C@H]2/C=C/CCSSC[C@@H](NC1=O)C(=O)NCC(=O)NCC(=O)O2 | 81 µM

Tested on: SNB-75
Test: Growth inhibition of human SNB-75 cells measured after 48 hrs by sulforhodamine B assay
Assay type: functional
Details: not given
Outline: as §1

Compound | GI50
CC(C)[C@H]1NC(=O)C[C@H]2/C=C/CCSSC[C@@H](NC1=O)C(=O)NCC(=O)NCC(=O)O2 | 0.95 µM

Tested on: LOX IMVI
Test: Growth inhibition of human LOX IMVI cells measured after 48 hrs by sulforhodamine B assay
Assay type: functional
Details: not given
Outline: as §1

Compound | GI50
CC(C)[C@H]1NC(=O)C[C@H]2/C=C/CCSSC[C@@H](NC1=O)C(=O)NCC(=O)NCC(=O)O2 | 2.9 µM

Biological target: T1, Protein deacetylase HDAC6 (Mus musculus, UniProt Q9Z2V5)
T1 sequence (Q9Z2V5 whole entry): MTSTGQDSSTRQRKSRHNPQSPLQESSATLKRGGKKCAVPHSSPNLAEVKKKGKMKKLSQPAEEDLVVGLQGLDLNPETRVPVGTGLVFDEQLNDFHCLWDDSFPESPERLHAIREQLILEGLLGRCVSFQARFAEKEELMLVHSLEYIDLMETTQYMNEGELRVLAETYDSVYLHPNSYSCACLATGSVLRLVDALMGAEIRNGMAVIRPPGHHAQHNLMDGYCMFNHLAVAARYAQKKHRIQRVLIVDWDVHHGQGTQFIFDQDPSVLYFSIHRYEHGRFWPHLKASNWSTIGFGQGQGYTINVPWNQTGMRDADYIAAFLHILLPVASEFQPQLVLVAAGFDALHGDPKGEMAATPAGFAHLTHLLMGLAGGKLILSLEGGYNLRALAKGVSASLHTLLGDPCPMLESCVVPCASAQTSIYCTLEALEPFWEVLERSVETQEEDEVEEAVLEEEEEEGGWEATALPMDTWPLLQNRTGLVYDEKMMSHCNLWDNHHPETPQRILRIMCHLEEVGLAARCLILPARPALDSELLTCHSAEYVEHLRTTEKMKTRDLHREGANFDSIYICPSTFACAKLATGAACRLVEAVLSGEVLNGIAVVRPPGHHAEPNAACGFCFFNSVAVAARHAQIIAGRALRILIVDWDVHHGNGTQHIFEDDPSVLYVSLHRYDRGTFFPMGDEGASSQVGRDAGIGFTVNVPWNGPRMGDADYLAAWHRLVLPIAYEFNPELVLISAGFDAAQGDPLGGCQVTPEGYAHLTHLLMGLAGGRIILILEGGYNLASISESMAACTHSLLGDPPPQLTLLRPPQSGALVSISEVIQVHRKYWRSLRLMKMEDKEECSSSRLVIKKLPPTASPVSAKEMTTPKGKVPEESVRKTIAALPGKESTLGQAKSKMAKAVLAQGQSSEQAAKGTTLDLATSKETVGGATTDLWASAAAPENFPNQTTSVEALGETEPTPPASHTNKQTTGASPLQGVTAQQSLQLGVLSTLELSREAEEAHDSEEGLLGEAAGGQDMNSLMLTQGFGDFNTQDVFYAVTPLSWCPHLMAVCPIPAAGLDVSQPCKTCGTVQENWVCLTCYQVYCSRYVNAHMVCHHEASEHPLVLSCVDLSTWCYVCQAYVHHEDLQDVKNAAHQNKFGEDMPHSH
Test: Inhibition of mouse HDAC6 expressed in 293T cells using Ac-KGLGK(Ac)-MCA as substrate incubated for 30 mins in presence of 0.1 mM DTT by fluorescence plate reader assay
Set-up: species or system HEK293T
Details: not given
Outline: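 HDAC enzyme assay run in the presence of 0.1 mM dithiothreitol (DTT); IC₅₀ determined.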

IC50 | Compound
1.32 µM | CC(C)[C@H]1NC(=O)C[C@H]2/C=C/CCSSC[C@@H](NC1=O)C(=O)NCC(=O)NCC(=O)O2

Tested on: not listed separately
Test: Selectivity index, ratio of IC50 for mouse HDAC6 expressed in 293T cells to IC50 for human HDAC1 expressed in 293T cells using Ac-KGLGK(Ac)-MCA as substrate incubated for 30 mins in presence of 0.1 mM DTT by fluorescence plate reader assay
Details: 0.5 h
Outline: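 Ratio of HDAC6 IC₅₀ to HDAC1 IC₅₀, taken as selectivity for class I HDAC1 over class II HDAC6. Both enzyme assays were run in the presence of 0.1 mM DTT.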

Compound | Ratio IC50
CC(C)[C@H]1NC(=O)C[C@H]2/C=C/CCSSC[C@@H](NC1=O)C(=O)NCC(=O)NCC(=O)O2 | 14

Tested on: NCI-H460
Test: Growth inhibition of human NCI-H460 cells measured after 48 hrs by sulforhodamine B assay
Assay type: functional
Details: not given
Outline: as §1

GI50 | Compound
15 µM | CC(C)[C@H]1NC(=O)C[C@H]2/C=C/CCSSC[C@@H](NC1=O)C(=O)NCC(=O)NCC(=O)O2

Tested on: DU-145
Test: Growth inhibition of human DU-145 cells measured after 48 hrs by sulforhodamine B assay
Assay type: functional
Details: not given
Outline: as §1

GI50 | Compound
5.4 µM | CC(C)[C@H]1NC(=O)C[C@H]2/C=C/CCSSC[C@@H](NC1=O)C(=O)NCC(=O)NCC(=O)O2

Tested on: OVCAR-8
Test: Growth inhibition of human OVCAR-8 cells measured after 48 hrs by sulforhodamine B assay
Assay type: functional
Details: not given
Outline: as §1

GI50 | Compound
18 µM | CC(C)[C@H]1NC(=O)C[C@H]2/C=C/CCSSC[C@@H](NC1=O)C(=O)NCC(=O)NCC(=O)O2

Tested on: NCI-H522
Test: Growth inhibition of human NCI-H522 cells measured after 48 hrs by sulforhodamine B assay
Assay type: functional
Details: not given
Outline: as §1

GI50 | Compound
0.68 µM | CC(C)[C@H]1NC(=O)C[C@H]2/C=C/CCSSC[C@@H](NC1=O)C(=O)NCC(=O)NCC(=O)O2

Tested on: KM12
Test: Growth inhibition of human KM12 cells measured after 48 hrs by sulforhodamine B assay
Assay type: functional
Details: not given
Outline: as §1

Compound | GI50
CC(C)[C@H]1NC(=O)C[C@H]2/C=C/CCSSC[C@@H](NC1=O)C(=O)NCC(=O)NCC(=O)O2 | 12 µM
